Scp1 inh: blocks human Scp-1 phosphatase activity; Recombinant Scp1, phosphopeptide, malachite green phosphate absorbance; inhibition, % at 20 µM; Q9GZU7; 340,000 compounds, 0.88% hits;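 active = inhibition above about 50% at 20 µM, limit read from the data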;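 note: plate controls were DMSO wells with enzyme for no effect and wells lacking enzyme for full effect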
Target sequence (Q9GZU7 76-261 limits assumed): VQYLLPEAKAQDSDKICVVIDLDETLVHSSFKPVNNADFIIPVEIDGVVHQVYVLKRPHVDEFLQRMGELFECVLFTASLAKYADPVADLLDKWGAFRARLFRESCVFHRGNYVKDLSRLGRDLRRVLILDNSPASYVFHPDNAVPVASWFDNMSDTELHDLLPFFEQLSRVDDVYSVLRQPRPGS
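Material – SCP-1 phosphatase catalytic domain, residues 76-261 · Buffer or medium – Acidic Tris acetate buffer with magnesium and detergent · Also added – Phospho 17-mer peptide substrate · Compound – single 20 µM dose, 1% DMSO · Times – 45 min room-temperature reaction, 5 min colour, 30 min stabiliser · Technique – Phosphate-binding colour reagent, absorbance read at 630 nm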
LMPTP inh: LMPTP (human) inhibition; recombinant LMPTP-A, OMFP fluorogenic substrate, fluorescence intensity; inhibition, % at 20 µM; 360,000 compounds, 0.22% hits;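 active = compounds that cut the enzyme signal by at least half of the control window in the single-dose screen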;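 note: plate controls were DMSO wells with enzyme plus substrate for no effect and substrate without enzyme for full effect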
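Test system – LMPTP-A enzyme · Amount – LMPTP-A at 0.625 nM final in the reaction · Buffer or medium – Bis-Tris pH 6.0, DTT, detergent · Reagent – OMFP 400 µM · Doses – single 20 µM dose · Schedule – reaction 50 min, room temperature, dark · Detection – fluorescence intensity of OMFP turnover product · Evaluation – percent inhibition versus substrate-only and uninhibited controls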
Rpn11 block: Rpn11 (human) deubiquitinase inhibition | inhibition, % at 20 µM | AID 588493 | 360,000 compounds, 0.59% hits | O00487 | human 26S proteasome, Ub4-pepOG fluorescence polarization; 20S core pre-blocked with epoxomicin;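 active = inhibition at 20 µM, scaled to each plate's controls, above about 33%, limit read from the data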
STEP block: STEP (human) phosphatase inhibition. P54829. AID 588621. recombinant STEP, OMFP fluorogenic substrate, fluorescence. 360,000 compounds, 0.25% hits. inhibition, % at 20 µM;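 active = inhibition at 20 µM, scaled per plate between control wells, above about 37%, limit read from the data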;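 note: 0% = DMSO with enzyme and substrate and 100% = substrate only without enzyme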
Target sequence (P54829 whole entry, looked up): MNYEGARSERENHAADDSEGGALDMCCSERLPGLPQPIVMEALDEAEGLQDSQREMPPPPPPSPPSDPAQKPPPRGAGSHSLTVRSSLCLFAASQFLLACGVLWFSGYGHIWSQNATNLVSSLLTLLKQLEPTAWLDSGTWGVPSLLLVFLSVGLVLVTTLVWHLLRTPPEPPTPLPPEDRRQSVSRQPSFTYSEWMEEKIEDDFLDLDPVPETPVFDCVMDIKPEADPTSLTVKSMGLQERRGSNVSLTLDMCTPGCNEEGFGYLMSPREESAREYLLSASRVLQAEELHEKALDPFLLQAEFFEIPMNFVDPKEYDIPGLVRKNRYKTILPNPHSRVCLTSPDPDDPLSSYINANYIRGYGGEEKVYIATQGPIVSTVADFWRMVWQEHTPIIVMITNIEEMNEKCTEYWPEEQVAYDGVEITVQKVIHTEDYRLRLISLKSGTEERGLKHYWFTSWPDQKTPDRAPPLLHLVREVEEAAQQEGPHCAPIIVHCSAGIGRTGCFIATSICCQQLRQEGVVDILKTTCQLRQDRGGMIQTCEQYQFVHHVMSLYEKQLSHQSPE
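System: isolated STEP enzyme; schedule: 20 min enzyme reaction at room temperature, protected from light; medium: Bis-Tris buffer pH 6.0, 2.5 mM DTT, 0.005% Tween 20; signal: fluorescence, 480/540 nm; dosing: single compound dose of 20 µM, 1% DMSO final; also added: OMFP substrate, 25 µM final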
SUMO1 PPI mod: SUMO1-SIM interaction modulation. P63165. SUMO1 binding to a labelled peptide, TR-FRET, 1 h. inhibition, % at 20 µM. 360,000 compounds, 0.33% hits; in the data active = inhibition above about 37%
DNMT1 inh: blocks human DNA methyltransferase DNMT1; P26358; DNMT1 molecular beacon, Hinp1I cleavage, fluorescence; inhibition (reported as % activation of signal), % at 10 µM; 360,000 compounds, 0.83% hits; in the data active = inhibition above about 50%
Scp1 confirm: Scp-1 (human) inhibition, single-dose confirmed | shares compounds with Scp1 inh | recombinant SCP-1 catalytic domain, phosphate release, malachite green absorbance | inhibition, % at 20 µM | 2,500 compounds, 61% hits;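 note: plate controls were DMSO with enzyme for no effect and buffer wells lacking enzyme for full effect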
MG interference: interferes with malachite green readout, flagging false Scp-1 hits; 2,500 tested, under 10 active; shares compounds with Scp1 inh; apparent inhibition (interference), % at 20 µM; Colorimetric interference counterscreen, malachite green absorbance 630 nm;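 note: compounds added after enzyme reaction finished so only phosphate colour detection is probed; plate controls were DMSO wells with completed Scp-1 reaction for no effect and substrate wells lacking enzyme for full effect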
Scp-1 Tm shift: Scp-1 (human) binding by thermal shift | Recombinant SCP1, Sypro Orange thermal shift Tm | shares compounds with Scp1 inh | AID 540329 | thermal shift relative to vanadate control, % at 40 µM | 1,500 compounds, 25% hits;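 active = substances whose mean melting-temperature shift, as a percentage of the reference inhibitor's shift, reaches about 5.3%, limit read from the data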;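 note: 0% = Tm of DMSO wells and 100% = Tm with sodium orthovanadate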
Active calls of the source: *; · = no result shown. An excerpt weighted towards active compounds, which were near 2.3% of everything screened.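 Rule for the calls, unless noted: active = inhibition of at least 30% at 20 µM; inactive = the rest.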

SMILES	Scp1 inh	LMPTP inh	Rpn11 block	STEP block	SUMO1 PPI mod	DNMT1 inh	Scp1 confirm	MG interference	Scp-1 Tm shift
OCCCNCc1ccc(N(c2ccccc2)c2ccccc2)cc1	-3.0	-0.9	-0.3	0.2	-4.9	5.8	·	·	·
CN1C(=O)c2cccc3c(Cl)ccc(c23)C1=O	-6.3	0.2	-12.4	-3.9	-14.3	20.2	·	·	·
COCCCn1c(=O)c2sccc2n(Cc2cc(C(=O)OC)ccc2OC)c1=O	-9.9	-0.5	2.9	0.9	-1.7	3.1	·	·	·
O=C(CN1C(=O)CCSc2ccc(S(=O)(=O)N3CCOCC3)cc21)Nc1ccccc1Cl	60.5*	3.7	0.4	6.4	2.2	6.9	46.1*	-7.6	-2.0
Cc1ccc(C(=O)O)cc1-c1ccc(/C=C2\SC(=O)N(CC(=O)Nc3ccccc3)C2=O)o1	72.7*	46.8	19.8	5.0	9.7	67.2*	83.6*	-13.4	10.2*
COc1ccc(S(=O)(=O)Nc2c(NC3CCCCC3)c3ccccc3oc2=O)cc1OC	-5.1	0.1	-3.9	1.0	-2.9	3.6	·	·	·
CN(C)N1C(N)=C(C#N)C(c2ccc(Cl)cc2)C2=C1CCCC2=O (stereo unspecified)	-9.0	-0.8	-4.6	0.6	3.6	1.0	·	·	·
Cc1nc2ccc(S(=O)(=O)NCC(=O)NC(C)c3ccccc3)cc2s1 (stereo unspecified)	-0.7	0.8	2.8	-0.3	3.0	0.5	·	·	·
C[C@H](CO)N1C[C@H](C)[C@@H](CN(C)C(=O)Nc2ccccc2)Oc2ccc(NC(=O)Nc3ccccc3)cc2C1=O	70.8*	0.1	5.5	-0.6	5.5	-0.7	14.9	-11.2	·
COc1ccc2[nH]cc(C(O)CN3CCC(C(N)=O)CC3)c2c1 (stereo unspecified)	71.2*	1.3	-0.5	-0.5	-1.9	-3.3	2.4	-1.0	·
COc1ccc(C(=O)O)cc1NC(=S)NC(=O)c1ccc(-c2ccc(Cl)cc2)o1	9.2	3.7	4.7	4.3	7.2	-1.4	·	·	·
CC(=O)Nc1ccc(NC(=O)CCS(=O)(=O)c2ccc3c(c2)oc(=O)n3C)cc1	-2.2	0.3	3.0	0.2	3.5	-0.3	·	·	·
CCOc1ccc(CCNC(=O)/C=C/c2ccco2)cc1OCC	67.3*	-1.6	8.0	0.8	-11.9	3.7	-9.0	-20.8	·
Cc1noc(C)c1C(=O)OCC(=O)NCc1ccccc1	-6.9	-0.3	-6.2	-3.1	2.3	0.8	·	·	·
CC(Cc1ccc(Cl)cc1)N1CCC(n2nccc2NC(=O)C2CCCC2)CC1 (stereo unspecified)	-4.7	4.0	1.8	1.6	-5.9	-1.5	·	·	·
Cc1cc(C)cc(OC(=O)CCN2C(=O)c3ccccc3C2=O)c1	6.0	0.2	1.5	4.4	-10.4	-1.0	·	·	·
Cc1ccc(CN2C(=NC(=O)CCC(=O)O)SC3CS(=O)(=O)CC32)cc1 (stereo unspecified)	-2.5	-1.5	-2.8	-0.8	-4.5	1.2	·	·	·
O=C1NC(c2ccccc2)=C(c2ccc3ccccc3n2)C(c2ccccc2)N1 (stereo unspecified)	58.9*	1.2	1.9	-2.2	-3.6	3.0	-10.8	-11.8	·
CCNCc1cc(Br)c(OCC(=O)Nc2ccccc2)c(OC)c1	-9.0	0.3	-0.8	-2.5	-0.3	7.5	·	·	·
O=C(N/N=C/c1cccnc1)/C(=C\c1cccs1)NC(=O)c1ccccc1	-6.7	-1.5	-1.2	0.1	-11.9	1.6	·	·	·
CCc1ccc(OCC(=O)NNC(=O)c2ccc(NC(=O)C3CC3)cc2)cc1	51.7*	37.1	5.8	39.0	18.7	16.1	78.2*	-10.7	-24.8
Cc1onc(-c2ccccc2)c1C(=O)Nc1nnc(CC(C)(C)C)s1	-5.3	0.5	3.5	-0.2	1.9	0.5	·	·	·
Oc1ccc(C=Nc2ccc(N3CCOCC3)cc2)c(O)c1	52.4*	6.4	4.9	11.0	-10.3	29.9	45.0*	-10.9	2.5
O=c1nc2cccc3c2=c(/c1=C(\O)c1ccccc1)c1ccccc1c3=O	72.3*	8.2	-27.7	3.6	4.8	38.2	58.0*	-20.3	3.3
Cc1ccsc1/C=N/NC(=O)c1c[nH]c2ccccc12	68.5*	0.7	-3.4	-0.1	-8.5	-0.8	-13.9	-14.8	·
SMILES	Scp1 inh	LMPTP inh	Rpn11 block	STEP block	SUMO1 PPI mod	DNMT1 inh	Scp1 confirm	MG interference	Scp-1 Tm shift
Cc1cc(C)c(C#N)c(SCCN2CCCCC2)n1	-7.5	-1.2	-4.0	0.2	-5.2	2.2	·	·	·
C[C@H](CO)N1C[C@H](C)[C@@H](CN(C)C(=O)Nc2ccccc2)Oc2c(NC(=O)c3ccncc3)cccc2C1=O	88.3*	0.6	4.4	-2.4	-1.1	8.6	4.2	-19.2	·
COc1ccc(C(=O)c2[nH]c(N)c(C(=O)NCCc3c[nH]c4ccccc34)c2-c2ccc(Br)cc2)cc1	·	2.1	·	·	1.7	·	·	·	·
CC(=O)Nc1ccc(N=Cc2nc(-c3ccc(C)cc3)oc2O)cc1	76.0*	6.3	-14.2	2.5	-13.3	-7.5	16.1	-14.8	·
CN(C)CCNc1ccc(CO)c2sc3ccc(O)cc3c(=O)c12	9.6	9.3	39.1	3.7	-43.1	40.5	·	·	·
CCN(CC)S(=O)(=O)c1ccc(C(=O)OCC(=O)NCc2ccco2)cc1	55.4*	-0.1	-6.6	1.8	0.2	17.1	46.6*	-6.2	-8.4
COc1cccc(OC)c1C(=O)Nc1cc2c(cc1N1CCOCC1)n(C)c(=O)n2C	-14.1	0.1	1.5	-1.6	6.5	-0.7	·	·	·
C[C@H](CO)N1C[C@H](C)[C@@H](CN(C)Cc2ccncc2)Oc2c(NS(=O)(=O)c3ccc(F)cc3)cccc2C1=O	59.1*	0.8	6.2	1.4	5.0	4.1	-12.5	-20.5	·
N#CC1(NC(=O)COc2ccccc2[N+](=O)[O-])CCCCC1	52.1*	-2.0	-3.5	-1.7	-3.9	2.8	73.0*	-21.9	-7.0
CC(C)NC(=O)Nc1ccc2c(c1)C(=O)N([C@H](C)CO)C[C@H](C)[C@@H](CN(C)C(=O)Nc1ccc3c(c1)OCO3)O2	62.1*	-1.3	5.1	0.0	1.5	-1.0	-6.8	-16.7	·
CC(=O)Nc1ccc(C(=O)N/N=C/C2CC3C=CC2C3)cc1 (stereo unspecified)	-8.3	-0.3	-5.6	-2.0	0.7	-2.4	·	·	·
COc1cc(/C=C2\C(=N)N3N=C(S(C)(=O)=O)SC3=NC2=O)ccc1OCCOc1ccccc1C	51.0*	5.6	2.7	4.3	13.4	-8.1	57.4*	-1.9	12.4*
